Compound activity from PubChem.
In the library only some 2% were active in any assay of this set; here they are far more common.
MBD2 DNA inh – MBD2-methylated oligo binding inhibition | inhibition, % at 4.4 µM | TR-FRET, MBD2 binding to methylated oligonucleotide | 370,000 compounds, 0.31% hits | AID 686964; in the data active = inhibition above about 13%
ARFGAP1 inh – inhibits rat ARF GTPase activating protein 1. Arfgap1-stimulated ARF1 GTP hydrolysis, GDP FP detection. inhibition, % at 16.5 µM. 360,000 compounds, 0.26% hits. AID 651572;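 active = inhibition above a per-plate limit, mean inhibition of low control wells plus 3 SD, cut at about 25% in these data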
Target sequence (Q62848 1-136 limits assumed): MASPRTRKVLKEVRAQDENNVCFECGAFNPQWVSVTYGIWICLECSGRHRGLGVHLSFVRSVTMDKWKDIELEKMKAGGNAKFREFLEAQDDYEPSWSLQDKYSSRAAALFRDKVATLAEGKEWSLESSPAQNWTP
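Material: truncated rat Arfgap1 GAP domain; Incubation: compound-enzyme preincubation 20 min, reaction 120 min, detection 60 min, 25 °C; Read-out: percent inhibition of Arfgap1-stimulated GTP hydrolysis; Technique: FP, GDP Alexa 633 tracer displaced from anti-GDP antibody, 620/688 nm; Controls: No-Arfgap1 wells (100%) versus DMSO full-reaction wells (0%); Replication: single well per compound.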
ASAP1 GAP inh – inhibitors of human ASAP1 ArfGAP activity; inhibition, % at 16.5 µM; 360,000 compounds, 0.19% hits; AID 624377; ASAP1-stimulated ARF1 GTP hydrolysis, GDP FP detection; in the data active = inhibition above about 25%
Target sequence (Q9ULH1 325-724 limits assumed): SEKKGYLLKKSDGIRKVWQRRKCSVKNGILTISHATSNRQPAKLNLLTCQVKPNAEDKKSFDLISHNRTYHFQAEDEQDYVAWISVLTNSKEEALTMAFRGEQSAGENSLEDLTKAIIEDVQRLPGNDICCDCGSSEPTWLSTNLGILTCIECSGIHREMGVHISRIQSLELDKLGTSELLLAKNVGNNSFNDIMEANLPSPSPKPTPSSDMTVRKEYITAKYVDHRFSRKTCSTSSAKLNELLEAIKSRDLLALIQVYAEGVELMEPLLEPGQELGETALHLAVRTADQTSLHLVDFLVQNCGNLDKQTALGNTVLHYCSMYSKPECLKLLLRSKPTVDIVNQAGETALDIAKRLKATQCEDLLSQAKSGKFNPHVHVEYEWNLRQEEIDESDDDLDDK
TCR CD3 inh – inhibitors of human TCR-CD3 interaction; TAMRA-labeled TCR probe fluorescence, biochemical; inhibition, % at 9.4 µM; 360,000 compounds, 0.37% hits;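 also: recombinant mutant TCR 2C K166C tagged with TAMRA read by polarization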
UHRF1 binding – UHRF1 methyl-DNA binding inhibition | Q96T88 | UHRF1 binding to methylated oligo, TR-FRET | inhibition, % at 4.4 µM | 370,000 compounds, 0.75% hits | AID 687016; in the data active = inhibition above about 21%;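 also: UHRF1 SRA domain binding a hemimethylated CpG hairpin DNA probe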
LEDGF integ inh – blocks HIV-1 LEDGF/p75-dependent DNA integration; 370,000 compounds, 0.64% hits; TR-FRET IN-LEDGF/p75 DNA integration, Eu/Cy5; inhibition, % at 3.7 µM; AID 743269;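 active = inhibition above the screen-wide mean plus 3 SD, cut at about 13% in these data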;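 also: signal is the Cy5 over europium emission ratio at 671 and 618 nm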
BSA probe FL – interferes with TAMRA-BSA probe, flagging TCR-CD3 hits | inhibition, % at 9.4 µM | TAMRA-labeled BSA probe fluorescence counterscreen | shares compounds with TCR CD3 inh | 1,200 compounds, 10% hits | AID 652035; in the data active = inhibition above about 23%
TCR-CD3 inh conf – confirmation of human TCR-CD3 interaction inhibitors; shares compounds with TCR CD3 inh; TAMRA-labeled TCR probe fluorescence binding assay; inhibition, % at 9.4 µM; 1,200 compounds, 48% hits
UHRF1 ctr MBD2 – counter-screen for MBD2 inhibitors: human UHRF1 methylated DNA binding inhibitors | inhibition, % at 4.4 µM | 1,000 compounds, 25% hits | UHRF1 binding to methylated oligonucleotide, TR-FRET | shares compounds with MBD2 DNA inh; in the data active = inhibition above about 21%;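 also: UHRF1 SRA domain binding a labeled hemimethylated CpG hairpin DNA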
MBD2 confirm – MBD2-DBD methyl-DNA binding inhibition, TR-FRET confirmation; shares compounds with MBD2 DNA inh; TR-FRET MBD2-DBD binding to methylated oligonucleotide; inhibition, % at 4.4 µM; 1,000 compounds, 26% hits; AID 720531; in the data active = inhibition above about 14%
IN multimer act – HIV-1 integrase multimerization activation, counter-screen; 2,000 compounds, 17% hits; AID 1053131; shares compounds with LEDGF integ inh; TR-FRET HIV-1 integrase multimerization, biochemical; activation, % at 7.7 µM; in the data active = activation above about 8.9%
TRFRET interf – optically interferes with TR-FRET readout in LEDGF counter-screen; 2,000 tested, under 10 active; TR-FRET optical interference counterscreen, HIV-1 IN multimerization; AID 1053135; shares compounds with LEDGF integ inh; inhibition, % at 7.7 µM;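 active = inhibition above the mean over all tested compounds plus 3 SD, which no compound reached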
IN-LEDGF confirm – confirmation of HIV-1 LEDGF/p75-dependent integration inhibitors; shares compounds with LEDGF integ inh; inhibition, % at 3.7 µM; TR-FRET LEDGF/p75-dependent HIV-1 integration, biochemical; 2,000 compounds, 36% hits; in the data active = inhibition above about 14%
Large screens that a line does not name were inactive (follow-up assays come after a bar, where shown). Rule as the data show it, unless noted: active = inhibition above about 19%; inactive = the rest.

CCNC(=O)C1(C)CCCN(C(=O)c2cc(C)n(C(C)(C)C)n2)C1 (stereo not given)	none
CCOc1ccc2oc(C(=O)NNC(=O)c3ccccc3O)c(C)c2c1	TCR CD3 inh 36.0 | BSA probe FL inactive | TCR-CD3 inh conf 22.1
CC(C)(C)Nc1nc(C(N)=O)nc(N2CCOCC2)n1	none
Cc1ccc(OCC(=O)c2c(N)n(C)c(=O)n(C)c2=O)c([N+](=O)[O-])n1	MBD2 DNA inh 19, TCR CD3 inh 36, UHRF1 binding 23 | BSA probe FL inactive | TCR-CD3 inh conf 26 | UHRF1 ctr MBD2 35 | MBD2 confirm 17
C=C1c2cccc(O)c2C(O)=C2C(=O)[C@]3(O)C(O)=C(C(N)=O)C(=O)[C@@H](N(C)C)[C@@H]3[C@@H](O)[C@H]12	MBD2 DNA inh 91, TCR CD3 inh 52, UHRF1 binding 98, LEDGF integ inh 85 | BSA probe FL inactive | TCR-CD3 inh conf inactive | UHRF1 ctr MBD2 21 | MBD2 confirm inactive | IN multimer act 50 | TRFRET interf inactive | IN-LEDGF confirm 63
O=S(=O)(NC(CO)Cc1ccccc1)c1ccc(Br)cc1F (stereo not given)	none
CC(=NCCc1ccccc1)C1=C(O)CSC1=O	none
COC(=O)[C@]1(CNC(C)=O)CC(=O)N(C)[C@@H]1c1ccccc1	none (no result: ARFGAP1 inh, ASAP1 GAP inh, TCR CD3 inh)
CC1CCCC(C)N1/N=C/c1ccc(O)c(O)c1 (stereo not given)	TCR CD3 inh 23, LEDGF integ inh 20 | BSA probe FL inactive | TCR-CD3 inh conf 20 | IN multimer act 22 | TRFRET interf inactive | IN-LEDGF confirm 53
COc1ccc([C@H]2C[C@H](n3cc(COC(=O)c4ccccc4)nn3)[C@@H](O)CN2CC2CCCCC2)cc1	none
Cn1c(=O)c2c(-c3ccccc3)n(-c3ccc(N)cc3)cc2n(C)c1=O	TCR CD3 inh 29, LEDGF integ inh 40 | BSA probe FL inactive | TCR-CD3 inh conf inactive | IN multimer act inactive | TRFRET interf inactive | IN-LEDGF confirm inactive
CN(C)C(=O)c1cccc(-c2cnc3c(NC=O)cc(-c4ccccc4N(C)C)cn23)c1	MBD2 DNA inh 36, TCR CD3 inh 42 | BSA probe FL inactive | TCR-CD3 inh conf inactive | UHRF1 ctr MBD2 inactive | MBD2 confirm 30
CN=C(C)/C(C(=O)OC)=C(/O)c1c(F)cccc1F	none
O=C1CCCN1CC1CCN(Cc2nc(CC3CC3)no2)CC1	none
c1coc(-c2ccc3nncn3c2)c1	MBD2 DNA inh 39, TCR CD3 inh 35, UHRF1 binding 76, LEDGF integ inh 57 | BSA probe FL inactive | TCR-CD3 inh conf 30 | UHRF1 ctr MBD2 62 | MBD2 confirm 34 | IN multimer act 23 | TRFRET interf inactive | IN-LEDGF confirm 73
CC(=O)OCCNc1cc(N2CCN(C)CC2)c2noc3c2c1C(=O)c1ccccc1-3	MBD2 DNA inh 20, TCR CD3 inh 24, UHRF1 binding 36 | BSA probe FL inactive | TCR-CD3 inh conf inactive | UHRF1 ctr MBD2 25 | MBD2 confirm inactive
O=C(NCc1cccc2ccccc12)C1CCCN(c2nc3ccccc3o2)C1 (stereo not given)	none (no result: ARFGAP1 inh, ASAP1 GAP inh, TCR CD3 inh)
Cc1cc(/C=C2\SC(=O)NC2=O)c(C)n1-c1ccc(N(C)C)cc1	MBD2 DNA inh 17, TCR CD3 inh 27, UHRF1 binding 39, LEDGF integ inh 42 | BSA probe FL inactive | TCR-CD3 inh conf inactive | UHRF1 ctr MBD2 inactive | MBD2 confirm inactive | IN multimer act inactive | TRFRET interf inactive | IN-LEDGF confirm inactive
Cc1ccc(NC(=O)CN(C)C(=O)c2cccc(-n3cccc3)c2)cc1	MBD2 DNA inh 36, TCR CD3 inh 22, UHRF1 binding 77 | BSA probe FL inactive | TCR-CD3 inh conf inactive | UHRF1 ctr MBD2 66 | MBD2 confirm 47
CC1(C(=O)NCc2cccc(C(F)(F)F)c2)CCN1C1Cc2ccccc2C1 (stereo not given)	none
Cc1cc(C)cc(OCC(=O)Nc2ccc(-n3cnnn3)cc2)c1	none
COC(=O)[C@H](CC(C)C)N(Cc1cn(Cc2ccccc2)nn1)S(=O)(=O)c1ccccc1Br	none (no result: ARFGAP1 inh, ASAP1 GAP inh, TCR CD3 inh)
CC1=NN(C(=O)c2ccccc2Br)C(O)(c2ccc(Cl)cc2)C1 (stereo not given)	TCR CD3 inh 28 | BSA probe FL inactive | TCR-CD3 inh conf inactive
O=C(NCc1ccc(Cl)c(Cl)c1)c1cc(C2CCCCN2C(=O)c2cccs2)on1 (stereo not given)	none
O=C(O)C1CSC(c2ccco2)N1 (stereo not given)	MBD2 DNA inh 34, TCR CD3 inh 21, UHRF1 binding 65, LEDGF integ inh 48 | BSA probe FL inactive | TCR-CD3 inh conf inactive
O=C(NCc1cccs1)C1CCCN(S(=O)(=O)c2ccccc2)C1 (stereo not given)	none (no result: ARFGAP1 inh, ASAP1 GAP inh, TCR CD3 inh)
COc1ccc(CCN(CC(=O)NCc2ccc(F)cc2)C(=O)c2snc(C(N)=O)c2N)cc1OC	none
O=C1NC(=S)NC1=Cc1ccco1	MBD2 DNA inh 21, TCR CD3 inh 24, UHRF1 binding 61, LEDGF integ inh 56 | BSA probe FL inactive | TCR-CD3 inh conf 21 | UHRF1 ctr MBD2 inactive | MBD2 confirm inactive | IN multimer act inactive | TRFRET interf inactive | IN-LEDGF confirm 41
O=C1CCCC/C1=C\Nc1ccc(O)cc1	TCR CD3 inh 42 | BSA probe FL inactive | TCR-CD3 inh conf inactive
